Assay results: publication PMC3235361 (Biochemistry, 2011)

Key:
[1] = system: differentiated PC-12 cells; test: Neuroprotection against Aβ42, MTT assay, differentiated PC-12 cells; format: cell-based; settings: both isomers to a similar extent, data not shown
[2] = system: rat primary cortical or hippocampal neurons; test: Toxicity compared with WT Aβ across MTT and LDH assays, rat primary neurons; format: cell-based; settings: 10 μM, 48 h
In short: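 E18 rat cortical or hippocampal neurons on poly-D-lysine in DMEM/10% FBS; 5 μM cytosine arabinoside from 24 h; treated at day 6. HFIP-treated peptide films dissolved in 60 mM NaOH, diluted in medium (final NaOH ≤6 mM), sonicated; 10 μM final, 48 h. MTT: 4 h at 37°C, stop overnight, OD; 3 experiments. LDH release: 6 experiments. 6 wells/point; normalized to NaOH-medium control; ANOVA/Tukey.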

| Compound | protection against Aβ-induced toxicity, MTT (in words) [1] | toxicity compared with the WT Aβ form (in words) [2] |
| --- | --- | --- |
| CC(=O)N[C@H](CC[S+](C)[O-])C(=O)O (stereo partly drawn) [Ac-D-Met(O)] | significantly protected |  |
| [Met(O)^35]Aβ42 [Aβ42-Met(O)] |  | significantly less toxic |
| CC(=O)N[C@@H](CC[S+](C)[O-])C(=O)O (stereo partly drawn) [Ac-L-Met(O)] | significantly protected |  |
